Assay results as given in the EternaBench riboswitch data.

Test system: MS2 coat protein
Experiment: apparent Kd, MS2 coat protein; higher = weaker binding; RNA-MaP array; FMN 200 µM where present
Outline: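 Apparent Kd: the median of filtered binding-curve fits from single clusters. Designs were transcribed on Illumina sequencing-chip clusters by stalled E. coli RNA polymerase and titrated with SNAP-549-labelled MS2 coat protein from 0.7 or 1.5 nM, doubling to 3 µM, in 100 mM Tris-HCl pH 7.5, 80 mM KCl, 4 mM MgCl2, BSA, DTT, yeast tRNA and Tween-20. Each series ran without and then with constant ligand, and green signal was normalised to red-channel RNA signal and control-cluster median Fmax.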

[1] = designed as: OFF switch for flavin mononucleotide, no ligand
[2] = ligand present: flavin mononucleotide, designed as: OFF switch for flavin mononucleotide
[3] = designed as: ON switch for flavin mononucleotide, no ligand
[4] = ligand present: flavin mononucleotide, designed as: ON switch for flavin mononucleotide

Sequence | apparent Kd [1] [nM] | apparent Kd [2] [nM] | apparent Kd [3] [nM] | apparent Kd [4] [nM]
GCAUGGAAAGUGAGGAUAUACCACUGGAUACAGUGGUAGAAGGCACAUGAGGAUCACCCAUGUUUCUACCAUGC | 13.4 | 19.1 |  | 
ACACGGUAUGUAGGAUAUGCAUAGCAUUGCUAUGCAGAAGGACAUGAGGAUCACCCAUGUAUGUAUUCCAUACUAAUCCCGUGA | 5.78 | 5.88 |  | 
UCAUUUUACACAGGAUAUACUCAUAUACAGUUGUUUGGCUCUUACAUGUUAGUAGAAGGGUGCAACAUGAGGAUCACCCAUGUA |  |  | 621 | 250
GGUGCCAUGUAGAAGGCAGACCUGAUUCAGAUCUGAGGAUAUACAUGAGGAUCACCCAUGUAAAGGCACCGCACGAGAGUGCAA | 6.05 | 8.57 |  | 
GGACGUCUCAUUAACAUGAGGAUCACCCAUGUCGAAAGACAUGAGGAUAUGGAUCCUAAUUGGAUCCAGAAGGCAUGGACGUCC |  |  | 98 | 582
GCAGCACUUUAAAACAUGAGGAUCACCCAUGUCGAUUGUUAUGAGGAUAUGCAUCGGAUGAAGAUGCAGAAGGCAUUGUGCUGC |  |  | 7.36 | 6.23
AGCCUGCUGCGAGGAUAUCAACUAAAGGGUCCGAUUUCCGAGCGGAACAUGAGGAUCACCCAUGUUGAGAAGGCGCGAGUAUAG | 25.6 | 182 |  | 
GUAGCAUUGAGAGGAUAUCCAUACCGGAAACGGACAUGAGGAUCACCCAUGUCGCGAAAGCGGUGGGAGAAGGCUCUAUGCUAC |  |  | 4.52 | 4.46
ACAUGAGAGUUAGGAUAUCUUGUACCUACAUGUGACAUGAGGAUCACCCAUGUGGUAAGUAUGAGGGAGAAGGAACAGAUAUGU |  |  | 43.9 | 33.9
AGCUAGUGAGGAUAUACGAACAUGUCAAAAGACGUGAAGGGACAUGAGGAUCACCCAUGUAGAAGGCACUAGCA | 41.1 | 139 |  | 
UAGUGAUUGCAAGGAUAUGCUUGUGUUUUAUUUUUUUUAAUAUCUAACAUGAGGAUCACCCAUGUGCAGAAGGUGCUUGAUUUG |  |  | 47.8 | 48.8
GGGUACAUCGGAGGAUAUCCUGUAAAUACAUGAGGAUCACCCAUGUCGAUGGAGACAUCGGAGAUUGAGAAGGCCGAUGUACCG |  |  | 35 | 6.74
UUGGAGUACGUAGGAUAUGUAGGAUAUUCCUACAUGAGGAUCACCCAUGUUUACAUGGAAGAAGGACAGAAGGACGUGCUCCAU |  |  | 1120 | 14.7
CACAUGGUUACAGGAUAUGUUAGGUUGCAGUUGAUUGGUUAUUAAAAUAUUACAGAAGGGUAAGACAUGAGGAUCACCCAUGUG |  |  | 175 | 97.5
CACCGUAACAGAGGAUAUCAAACAUGAGGAUCACCCAUGUAAUAAAUGAGAAUUUCGAAUGUACCUGAGAAGGCUGAAACCGGC | 35.6 | 41.1 |  | 
UCGUUUGUACUAGGAUAUACCGACGAAAGAUCAGUAGAAGGAGUAACAGACAUGAGGAUCACCCAUGUAUGGGUCCUUAAACAA | 35.8 | 217 |  | 
UGUUGUAUUACAGGAUAUCUAUGAUUUUUAUAUAGAGAAGGGUAUUCACAUGAGGAUCACCCAUGUAUAUACGAGGAAGUUGUG |  |  | 49 | 56
AGGAAUUUGUAGAAGGACGACUAUUAAGAUUUCGUAGGAUAUACUAUUUACAUGAGGAUCACCCAUGUUUAAAUGGAACAAUGU | 8.06 | 11.1 |  | 
CCAGCGAGUGUGAGGAUAUGCUGGUCCUUGGAUCAGCAGAAGGCACAUGAGGAUCACCCAUGUGAGGACGUUGG | 28.2 | 248 |  | 
GUGGUGCAUAUACGUGGAUGUACAUGAGGAUCACCCAUGUAAGAGGAUAUGCGGAUACUAGCUCAGCAGAAGGCUUACAACUGA | 11.3 | 41 |  | 
UUGCCUCAGAACAUGAGGAUCACCCAUGUGCUGCGGGCAACGUAGGAUAUGAUGGUGCAACACCAUCAGAAGGAUGAUGGUACC |  |  | 5.62 | 5.45
GUGGUCAGACAUGAGGAUCACCCAUGUGGAAUAAAUAACAGACAGGAUAUCUAAUAUAGGAUAUAGGAGAAGGGUCGAUUGGUG |  |  | 89 | 85.3
GUAGCUAUCGGAGGAUAUUCAUGAUACAUGAGGAUCACCCAUGUUAAAUUGGGAGAAGGCCGAUAGCUACAAGAGCGAAAGCUC |  |  | 14.8 | 5.54
GGACGUCGGAUAAACAUGAGGAUCACCCAUGUAACUAGACAUGAGGAUAUGGAUUCUAAUUGGAUCCAGAAGGUAUCGACGUCC |  |  | 193 | 211
UUUAAUCGAAACAUGAGGAUCACCCAUGUGUUGUAAUUAACAUAGGAUAUUUGUAUACUUUUAUAAGAGAAGGAUGAUAAUACU |  |  | 21.2 | 15.8
GUCGUGUUAGGAUAUGGCAACGGCGGCGAAAGUUGUUGUUGUUAGAAGGAACAUGAGGAUCACCCAUGUAUGAC | 37.7 | 113 |  | 
UAGCUUGACGCAGGAUAUCCAAGGCUGAAAUGAGGAGAAGGGCGCCAAACAUGAGGAUCACCCAUGUAUUAUGCAGGGUCCUCG | 302 | 152 |  | 

Sequence | apparent Kd [1] [nM] | apparent Kd [2] [nM] | apparent Kd [3] [nM] | apparent Kd [4] [nM]
UACAUAAAUGAAGGAUAUCGAUAUCCAACAUGAGGAUCACCCAUGUUGAGGAUCACCCAUGUAAAUGAGAAGGUUAACAUAACU |  |  | 70.5 | 73.5
AUACAUGAGGAUCACCCAUGUAAUUAAUUAAUUAAUAAGAUCAAGGAUAUCAGCUCGAUUAGAGCUGAGAAGGUGAUCACAUGU |  |  | 417 | 306
UGGUACUAGGGAGGAUAUGGGAAGAUACAUGAGGAUCACCCAUGUUUAAGAAUGCCGAGCGGCAACUAGAAGGCCCUAGUACCU |  |  | 479 | 20.8
CGUCUAUGCUAGAAGGCAUGAAACAUGAGGAUCACCCAUGUCAAAGACAUGAGGAUAUAGCAUAGACGAAAAGUGCGAAAGCAC |  |  | 4.43 | 3.26
GGGCGUAAUACAUGAGGAUCACCCAUGUCAGAAAGGGUAAUCAGAAGGUACUAUUAGAGAAAGAGUAAGGAUAUGAAUACGCCC |  |  | 876 | 169
GGGUCAACAUGAGGAUCACCCAUGUAGGAUAUCGCUAUUGUAAUCAUGAAACAUGAUUACAAUAGCGAGAAGGACAUAUGUCCC | 9 | 11.8 |  | 
GUCGAAGCUGUACCAGUCGACGGUCAGGAUAUACAUGAGGAUCACCCAUGUGCUAUUGAUACUAUGUAGAAGGGACCCACCGCA | 10.7 | 11.2 |  | 
AUAAUGAGAGGAUAUACAUGAGGAUCACCCAUGUUAUUAACACGGCGAGCUCCAAUACGUAGAAGGCUCAUUUA | 123 | 26.5 |  | 
AGGUACUAGGGAGGAUAUGGGAAGAUACAUGAGGAUCACCCAUGUUUAAGAAUGCCGAGAGGCAACUAGAAGGCCCUAGUACCU |  |  | 454 | 19.8
AGCAUGCUAGGAUAUACGGGACAUUAGGGUUCGUUGUAUGGACAUGAGGAUCACCCAUGUAGAAGGAGCGUGCA | 28 | 99.8 |  | 
CAAUUUAUAACAGGAUAUGUAUUACAAUAGUUAAUAGAAGGGUUUAAUACAUGAGGAUCACCCAUGUCAUGUGUCAUAAUUACC | 33.5 | 28.8 |  | 
UGUGAGUUGAUGUUAGAUAGGAGAACAUGAGGAUCACCCAUGUAGGAUAUUCAAAGACGAAGAUAGAAGAAGGACAUAGGUUUC | 17.7 | 21.5 |  | 
CUCUUGUCAGGAUAUUAUGGACGAUAGCAGGACUACGUCAGUGAGAAGGGACAUGAGGAUCACCCAUGUAAAAU | 82 | 67.2 |  | 
CAGCGAUAGCUAAAGUAUCUAUCAGAGGAUAUUUAUGAAACAUGAGGAUCACCCAUGUGACACUGGGAGAAGGCUGAUAGAUAG |  |  | 10.1 | 5.25
GGUGCUAUGUAGAAGGCAGAUCUGAUUCAGAUCUGAGGAUAUACAUGAGGAUCACCCAUGUUAAGCACCAGCACGAGAGUGCAA | 6.49 | 11.2 |  | 
GGAGCCGGCCUAGGAUAUUUCAUAAUAUUACAUGAGGAUCACCCAUGUAGGCCAGAAGGCCUUGGGAAGAAGGAGGUCGGCUCC |  |  | 42.6 | 15.9
UCAUUGAUUGUGAGGAUAUCGAUGUGAUGGUUUGUCGAGAAGGCACAUGAGGAUCACCCAUGUUUGUUUGGGCU | 494 | 253 |  | 
GACGUCGGAAGUCGACGCCACUACAAGGAUAUGCACAUGAGGAUCACCCAUGUUACGAAAUCGUAGCAGAAGGUGUAGUCGUCU |  |  | 245 | 24
UUUAUUUUGCAAGGAUAUGUUUAAUUUUAGUUUCCUUACACAUGAGGAUCACCCAUGUUAUACUUACAGAAGGUGCAUAAUUUU | 173 | 94.6 |  | 
CGAUAGGACAGAGGAUAUACACAUGAGGAUCACCCAUGUGAUUACAAUUCUUAAGAUUCAAACAUGUAGAAGGCUGUCCUAUCG | 9.25 | 17.4 |  | 
AUGCGUGGCUAGGAUAUUGAGGAAAUUAGUCAGCGAGAAGGAGCCACAUGAGGAUCACCCAUGUGGUGAAGCUC | 15.5 | 60.3 |  | 
ACAUUUUAUGCAGGAUAUUGACAUAUAUUUAAACAAGAAGGGCAUUACAUGAGGAUCACCCAUGUUAUAUUGGUAUAUAAGUUC | 17.4 | 14.8 |  | 
UAUGAGCGAGGAUAUGCUUGGGACGUCGUUCUUGCGGCGAGACAUGAGGAUCACCCAUGUAGAAGGCGCGAGCG | 18.4 | 18.5 |  | 
UCGUGAAGGAUAGGAUAUGGACAUGAGGAUCACCCAUGUACAUGGGAAUGAAUACUGAAUUUGUACUAGAAGGGUUACAUAAAU | 44.4 | 39.5 |  | 
GGUGUCAUCGAGAAGGCCUCAACAUGAGGAUCACCCAUGUUGUAAUAUGGGAGGAUAUCGAUGAUACAGCUACGUUUCGUAGCC |  |  | 20.7 | 6.23
UUACCUCAUAUGGUUACAUGAGGAUCACCCAUGUGAAUAGCACAGGAUAUCACGAGGGCCACGUGUGAGAAGGGUGAUGUGAGG |  |  | 438 | 167
CGAUUUUAUAGAGGAUAUGUUUAACAUGAGGAUCACCCAUGUGAGGUGGAAAUAUUUAAUUACAUACAGAAGGCUAUACAAUCG | 234 | 180 |  | 
